Shown are actives, neighbours in structure and some others; about 4.3% of the full set was active somewhere.
ALR H2O2 inh = inhibitors of human ALR sulfhydryl oxidase, primary screen, biochemical, H2O2 detection, HRP-luminol luminescence, single point | AID 485317, 2010 | purified ALR, DTT oxidation | FAD-linked sulfhydryl oxidase ALR (Homo sapiens), P55789 | 290,000 tested, 3.8% active | inhibition, % (test concentration not listed);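 active = mean replicate inhibition above about 79%, with every replicate also reaching it, limit read from the data; inconclusive = only one of the two criteria met; inactive = mean below limit and not every replicate reaching it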
PREPL inh = PREPL enzyme inhibitors, primary screen, biochemical, fluorescence polarization | inhibition, % at 5.96 µM | 320,000 tested, 0.68% active | recombinant PREPL, fluorescence polarization activity-based probe; in the data active = inhibition above about 43%
Rin1-Abl PPI inh = inhibitors of Rin1-Abl protein binding, primary screen, biochemical, TR-FRET. Tyrosine-protein kinase ABL1 (Homo sapiens) + Ras and Rab interactor 1 (Homo sapiens), …. 360,000 tested, 0.4% active. inhibition, % at 7.35 µM; in the data active = inhibition above about 5%, passing the limit was not always enough
RBBP9 inhibitor = human RBBP9 inhibitors, primary screen, biochemical, fluorescence polarization, FP-Rh probe, HTS | Serine hydrolase RBBP9 (Homo sapiens), O75884 | recombinant RBBP9 | inhibition, % at 7.94 µM | 220,000 tested, 0.2% active | AID 1515, 2009;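 active = inhibition above the campaign mean of all tested compounds plus 3 SD, cut at about 14% in these data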
Target sequence (O75884 whole entry, looked up): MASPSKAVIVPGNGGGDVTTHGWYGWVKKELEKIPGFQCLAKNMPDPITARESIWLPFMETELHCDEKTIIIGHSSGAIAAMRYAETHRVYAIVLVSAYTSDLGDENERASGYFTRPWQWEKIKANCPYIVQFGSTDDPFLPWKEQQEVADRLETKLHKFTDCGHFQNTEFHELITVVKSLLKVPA
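System: RBBP9 protein | Quantity: 2.5 µM RBBP9 dispensing solution, before mixing | Reagent: FP-Rh probe, 375 nM dispensing solution | Timing: Enzyme-compound preincubation 30 min, then probe labeling 45 min, 25 °C | Measured by: Fluorescence polarization | Read-out: % inhibition | Replication: One well per compound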
SUMO HTRF inh = inhibitors of in vitro SUMOylation cascade, primary screen, biochemical, HTRF, uHTS | SUMO-conjugating enzyme UBC9 (Homo sapiens), P63279 | HTRF SUMOylation assay, SAE1/SAE2 + UBC9 | inhibition, % at 35 µM | 290,000 tested, 0.36% active; in the data active = inhibition above about 50%, passing the limit was not always enough; inconclusive = no clear call, values can overlap the other calls
Target sequence (P63279 whole entry, looked up): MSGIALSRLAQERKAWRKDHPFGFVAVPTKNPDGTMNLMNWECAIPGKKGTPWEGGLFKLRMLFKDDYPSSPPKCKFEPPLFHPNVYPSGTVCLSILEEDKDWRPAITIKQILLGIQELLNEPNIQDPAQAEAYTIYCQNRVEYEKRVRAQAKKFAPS
UBC13 inh = UBC13 polyubiquitin chain formation inhibitors, primary screen, biochemical, TR-FRET, uHTS | Ubiquitin-conjugating enzyme E2 N (Homo sapiens), P61088 | inhibition, % at 20 µM | 330,000 tested, 0.47% active | AID 485273, 2010; in the data active = inhibition above about 45%, passing the limit was not always enough; inconclusive = no clear call, values can overlap the other calls
Target sequence (P61088 whole entry, looked up): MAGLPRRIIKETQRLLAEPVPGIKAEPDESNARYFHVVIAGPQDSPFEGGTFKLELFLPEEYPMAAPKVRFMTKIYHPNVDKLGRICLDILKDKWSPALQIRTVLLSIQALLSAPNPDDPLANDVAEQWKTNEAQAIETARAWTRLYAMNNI
Numbers stand for hits; 0 = inactive; ? = inconclusive; - = no result shown.

SMILES	ALR H2O2 inh	PREPL inh	Rin1-Abl PPI inh	RBBP9 inhibitor	SUMO HTRF inh	UBC13 inh
Cc1cc(C)n(CC(=O)N/N=C/c2ccc3c(c2)OCO3)n1	0	0	0	0	0	0
CCN(CC)CCCCN1c2ccccc2Sc2ccccc21	99	0	0	-	0	0
COc1ccccc1C1(O)C(=O)Nc2ccccc21 (stereo unspecified)	0	0	0	-	0	0
C=CC[n+]1c(C)csc1Nc1cccc(Br)c1	97.4	0	0	0	0	0
O=C(CCNS(=O)(=O)c1ccccc1)N1CCN(c2ccccc2)CC1	96	0	0	-	0	0
Cc1c(OCC(=O)N[C@@H](Cc2ccccc2)C(=O)O)ccc2c1oc(=O)c1ccccc12	0	0	0	-	0	0
COc1ccc2[nH]c3c(c2c1)CCN1C(=O)C(CC(=O)NCCCN(C)C)C[C@H](C(=O)N2CCCCC2)[C@@]31CCc1ccccc1 (stereo partly specified)	-	-	0	-	-	-
Brc1ccc(-c2nc3ncccn3c2Nc2ccc3c(c2)OCCO3)o1	98	0	0	0	0	0
CC(C)N(C(=O)Cn1cc(S(=O)(=O)CC(=O)NCc2ccc(F)cc2)c2ccccc21)C(C)C	0	0	0	-	0	0
CCN(CC)CC(O)CN1c2ccccc2Sc2ccccc21 (stereo unspecified)	98	0	0	-	0	0
O=C(CN1CCN(C(=O)C2CCCO2)CC1)Nc1ccc(F)cc1 (stereo unspecified)	0	0	0	-	0	0
Cc1cc(C)c(C(O)c2ncc(-c3cccc4ccccc34)[nH]2)c(C)c1 (stereo unspecified)	-	-	0	-	-	-
OCCN(CCO)CC(O)CN1c2ccccc2Sc2ccccc21 (stereo unspecified)	99	0	0	-	0	0
CC(=O)Nc1ccc(S(=O)(=O)Nc2nc3ccccc3nc2Nc2ccc(C(=O)O)c(O)c2)cc1	98	0	0	-	-	0
C[C@@H]1CCCCO[C@@H](CN(C)C(=O)CCCN(C)C)[C@@H](C)CN([C@H](C)CO)C(=O)c2cc(NC(=O)CCC(F)(F)F)ccc2O1	-	-	0	-	-	-
COCC(=O)c1[nH]c2ccccc2c1C	91.5	0	0	0	0	0
O=C(CCn1c(=O)oc2ccccc21)N1CCCCCC1	0	0	0	0	0	0
CC(C)N1CCc2c(sc(N)c2C#N)C1	0	50	0	-	0	0
CCCCn1c(N)c(N(Cc2ccccc2OC)C(=O)COc2ccc(F)cc2Cl)c(=O)[nH]c1=O	0	0	0	-	0	0
COc1ccc(/C=N/NC(=O)c2cc[n+]([O-])cc2)cc1	-	0	0	-	0	0
CCCN(C(=O)CCOc1ccc(C(C)(C)C)cc1)c1c(N)n(Cc2ccccc2)c(=O)[nH]c1=O	0	0	0	-	-	0
COc1ccccc1N(CC(=O)N1CCOCC1)S(C)(=O)=O	0	0	0	-	0	0
CC(=O)Nc1ccc(S(=O)(=O)Oc2cccc(/C=C3\SC(N)=NC3=O)c2)cc1	0	0	0	0	50	0
O=C(CNC(=O)c1ccco1)NCC(=O)OCC(=O)c1ccc(Cl)c([N+](=O)[O-])c1	98	0	0	-	0	0
CC(C)N1CCc2c(sc(NC(=S)NC(=O)c3ccccc3)c2C#N)C1	0	62	0	0	0	0
SMILES	ALR H2O2 inh	PREPL inh	Rin1-Abl PPI inh	RBBP9 inhibitor	SUMO HTRF inh	UBC13 inh
Cc1nn(-c2ccccc2)c2[nH]c(=O)c(CNCCN3CCOCC3)cc12	91	0	0	0	0	0
O=C(NC1CCCCC1)C(c1ccccc1)N1CCc2ccccc21 (stereo unspecified)	98	0	0	0	0	0
COC(=O)C1CCN(C(=O)COC(=O)CSc2ccc(C(N)=O)cc2[N+](=O)[O-])CC1	-	0	0	-	-	0
O=C(N/N=C/c1cccc(OC(=O)N2CCOCC2)c1)c1cccs1	0	0	0	0	0	0
Cc1ccc(-c2cc(-c3ccc4c(c3)OCO4)c(C#N)c(N)n2)o1	0	0	0	0	0	0
CC(=O)NC(=S)NNC(=O)CCc1ccccc1	0	0	0	0	0	0
CCOC(=O)N1CCN(c2ccccc2O)CC1	99	0	0	0	0	0
CCOC1=C/C(=C/c2c(N)n3nc(S(=O)(=O)CC)sc3nc2=O)C=CC1=O	99	0	0	0	0	0
Cc1ccc2c(c1C)NC(C(=O)O)C1CC=CC21 (stereo unspecified)	0	0	0	-	58	0
NC(=O)CSc1cn(CCNC(=O)c2cccs2)c2ccccc12	98	0	0	-	0	0
FC(F)C(F)(F)C1=CC(c2ccccc2)=NCCN1	0	0	0	0	0	0
Cc1ccc(C(=O)c2c(NC(=O)c3cccnc3)sc3c2CCCC3)cc1	95	0	0	0	0	0
COc1cc(C#Cc2c(-c3cncn3C)n(C)c3ccc(-c4ccc(OC)c(OC)c4)cc23)cc(OC)c1	0	0	0	-	-	0
CCc1nnc(SCC(=O)Nc2ccccc2Cl)nc1CC	98	0	0	0	0	0
COc1ccc2c3c([nH]c2c1)C(C)N(CCC(=O)NN)CC3 (stereo unspecified)	0	-	0	-	0	0
Cc1ccc(-c2nc3ncccn3c2Nc2ccc3c(c2)OCCO3)o1	99	0	0	0	0	0
CC(C)C(=O)NN(C(=O)C(C)C)c1nc2ccccc2s1	95	0	0	0	0	0
O=C1c2ccccc2CSc2c(O)cccc21	80	0	0	-	-	0
O=C(Nc1c(C(=O)O)[nH]c2ccccc12)NC1CCCCC1	98.5	0	0	0	0	0
Oc1ccc(Cl)cc1C1=NCCNC(C(F)(F)C(F)F)=C1	99	0	0	0	0	0
CN(CC1COc2ccccc2O1)C(=O)c1cccc(S(=O)(=O)N2CCCC2)c1 (stereo unspecified)	0	0	0	-	-	0
Cc1ccc(NC(=O)CSc2nc(NS(=O)(=O)c3ccc(C)cc3)cc(=O)[nH]2)cc1	98	0	0	0	0	0
COc1cc(O)cc2occ(-c3ccc(O)cc3)c(=O)c12	98	0	0	0	0	0
COc1ccc2c(c1OC)C(=O)N1c3ccccc3N=C(c3ccc([N+](=O)[O-])cc3)CC21 (stereo unspecified)	96.8	0	0	0	0	-
Cc1cccc(Nc2c(-c3ccc(N4CCOCC4)cc3)nc3ncccn23)c1	95	0	0	0	0	0
COc1ccc(OCc2cc(C(=O)NCc3cccc(C)n3)no2)c(Cl)c1	0	0	0	-	0	0
COc1ccccc1Nc1nc(NCCO)c2ccccc2n1	-	-	-	0	0	0

Bioassay records (PubChem)
